The source of these data is PMC6568187 (Theranostics, 2019).

A short description of one data set: Photophysical properties. Particulars: 10 mM PBS buffer pH 7.4. It is filed as physicochemical. A digest of the protocol: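 Dyes in 10 mM PBS pH 7.4, 1 cm cuvettes. Excitation 730 nm; integrated emission 740–900 nm, with maximum absorbance kept below 0.1. Quantum yield came from the gradient of integrated fluorescence vs absorbance over several concentrations, referenced to ICG in DMSO (Φ 0.13). Relative absorbance and fluorescence were compared at 5 µM in the same buffer.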

For data set [1], the system named is U87-MG cells. Briefly: Organelle co-localization. It is filed as cell-based. The conditions noted are these: 20 µM, 37 °C, DMEM/F12 with 10% FBS pH 7.4. A digest of the protocol: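 50,000 U87-MG cells were plated in chamber wells and adhered overnight. Then 20 μM test compound for 30 min, two PBS washes, organelle trackers (LysoTracker Green DND 26, MitoTracker Green FM, BODIPY FL C5-ceramide–BSA, ER Tracker Green), then NucBlue 10 min. Confocal imaging, 60x water objective. Lasers: 488 nm for organelle stains, 405 nm for nuclei, 633 nm for dye. Cells re-imaged after 24 h in FluoroBrite DMEM + 10% FBS; co-localization expressed as Pearson's R.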

Data set [2] in a line: Aggregation: concentration dependence of absorbance spectra. The conditions noted are these: 1.25 - 20 µM in 10 mM pH 7.4 PBS buffer. It is filed as physicochemical.
In another data set the test system is most cell lines. The conditions noted are these: read-out: IC50 (cytotoxicity); cited from earlier work.
Data set [3] in a line: In vivo biodistribution and clearance. The conditions noted are these: normal CD-1 mice, 25 nmol intravenous, imaging 0.5-4 h.
Data set [4] has as its system U87-MG cells. The data set is described as follows: Cytotoxicity assay. Particulars: read-out: IC50 (cytotoxicity), 72 h in the dark, AlamarBlue. It is filed as cell-based. The method, boiled down:
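U87-MG cells grown in DMEM with 10% FBS at 37 °C, 5% CO2, passaged at 70% confluency. Seeded at 5000 cells/well and left overnight. DMSO stocks (0.02 M) were diluted in protein-free hybridoma medium (PFHM-II) to final 0.01–80 μM, then incubated 72 h. AlamarBlue added for 2 h; fluorescence read at Ex/Em 560/590 nm. Viability = background-corrected signal vs full-viability control ×100; n=5, mean ± SD.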
(Resazurin is reduced to fluorescent resorufin, in cell work by metabolically active cells.)

Data set [5] can be described thus: Solubility measurement by UV absorbance. It is filed as physicochemical. A digest of the protocol:
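DMSO stocks (100 mM) were diluted to 0–1000 μM in 10 mM PBS pH 7.4 with 1% DMSO; H2O and DMEM ± 10% FBS were also tested. Samples were shaken in the dark 6 h at room temperature (25 °C), equilibrated overnight and centrifuged at 600 x g for 15 min. Supernatant absorbance was read at 780 nm against blank, in triplicate.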

A short description of data set [6]: Photostability under LED illumination. It is filed as physicochemical. The conditions noted are these: 780 nm LED. A digest of the protocol:
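Solutions in 10 mM PBS pH 7.4, and in H2O with 1% DMSO, were left open to air and illuminated with a 780 nm LED. Dyes were used either equimolar (20 µM) or diluted to equal absorbance at 780 nm (1.7–2.7 µM). Absorbance at 780 nm was read every 10 min up to 60 min and plotted against time.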

For data set [7] the following is noted: in DMSO; λex 730 nm; used as standard; listed as ICG; cited from earlier work.

As a reminder, the IC50 is the concentration that inhibits the measured activity by half. Take `CC1(C)C(/C=C/C2=C(Cl)C(=C/C=C3\N(CCCCCC(=O)O)c4ccccc4C3(C)C)/CCC2)=[N+](CCCCCC(=O)O)c2ccccc21` [compound B]: in “Photophysical properties”, the “brightness (εmax x Φ)” value amounted to 3689, the εmax came to 149940 cm^-1M^-1, the λabs is recorded as 775 nm and the λem came out at 799 nm. Besides, the “∆λ (Stokes' shift)” value in the data set “Photophysical properties” is listed as 24 nm. This molecule gave a relative brightness in the data set “Photophysical properties” (relative to A) of 1.90. Moreover, the “Φ (fluorescence quantum yield)” value in the data set “Photophysical properties” (λex 730 nm, standard A in DMSO) is 0.025. In addition, in the data set with U87-MG cells [1], the “localization after time 0.5 h” value is given as “mitochondria”; the “localization after time 24 h” value was “mitochondria and lysosome”. In addition, the “H-aggregation from absorbance spectra” value in [2] is “blue-shifted shoulder”. In addition, in the data set with most cell lines, the IC50 is around 20 µM. In [3], the “organ signal / excretion” value is “high signal in the liver and low signal in duodenum even after 4 h post-injection”. Further, the concentration for half-maximal inhibition (IC50) in the data set on U87-MG cells [4] was 19.1 ± 1.01 µM. Further, in [5] (10 mM pH 7.4 PBS buffer), the “solubility (soluble up to)” value was at least 1000 µM. Also, the “concentration at which it begins to aggregate” value in data set [5] (H2O) is 100 µM. For the same molecule, in data set [5] (in water, 25 °C), the “solubility” value was “much less soluble”. For the same molecule, the “photostability” value in [6] (1 h, A 2.7 µM, B 2 µM, 1 1.7 µM (same absorbance at 780 nm), 10 mM pH 7.4 PBS) is “least stable and decomposed”. The “photodecomposition t1/2” value in data set [6] (same absorbance at 780 nm, 10 mM pH 7.4 PBS buffer) is below 10 min.

As to `CC1(C)C(/C=C/C=C/C=C/C=C2\N(CCCCS(=O)(=O)O)c3ccc4ccccc4c3C2(C)C)=[N+](CCCCS(=O)(=O)[O-])c2ccc3ccccc3c21` [compound A, indocyanine green], in the data set with U87-MG cells [1], the “localization after time 0.5 h” value is “golgi and ER”; the “localization after time 24 h” value is “golgi and lysosome”. Moreover, the “Φ (fluorescence quantum yield) of the standard” value in data set [7] is given as 0.13.
